Screens: PubChem BioAssay, several laboratories
Rows were chosen to be rich in hits. Some 1.8% of all compounds tested hit in one or more screens of this group.
CCR6 antag = CCR6 (human) receptor antagonism | 340,000 compounds, 0.49% hits | AID 493098 | P51684 | inhibition, % at 20 µM | CHO-K1 CCR6 PathHunter beta-arrestin, luminescence, CCL20-stimulated;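 active = compounds whose inhibition of the agonist-driven luminescence signal at 20 µM reaches about 50%, limit read from the data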;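 note: cells stimulated with CCL20 at 14 nM final; plate controls were DMSO with CCL20 for no effect and DMSO without agonist for full effect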
CXCR6 block = CXCR6 (human) receptor inhibition; CHO-K1 PathHunter CXCR6 beta-arrestin, luminescence; inhibition, % at 20 µM; AID 602244; O00574; 360,000 compounds, 0.36% hits; in the data active = inhibition above about 34%, passing the limit was not always enough;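 note: antagonist mode with CXCL16 agonist at 10 nM final; 0% = 10 nM CXCL16 with DMSO and 100% = unstimulated wells without agonist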
Target sequence (O00574 whole entry, looked up): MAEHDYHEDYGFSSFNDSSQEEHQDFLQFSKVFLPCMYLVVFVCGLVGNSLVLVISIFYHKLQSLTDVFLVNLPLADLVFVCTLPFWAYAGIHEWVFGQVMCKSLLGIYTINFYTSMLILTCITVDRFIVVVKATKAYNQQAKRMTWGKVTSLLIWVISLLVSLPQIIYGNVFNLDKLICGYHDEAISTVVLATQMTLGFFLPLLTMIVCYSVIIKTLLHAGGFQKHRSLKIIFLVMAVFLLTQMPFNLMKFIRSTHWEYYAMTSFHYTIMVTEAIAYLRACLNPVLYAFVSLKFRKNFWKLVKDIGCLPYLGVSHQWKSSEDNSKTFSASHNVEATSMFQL
EBI2 block = antagonists of human EBI2 receptor | P32249 | EBI2 beta-arrestin recruitment, luminescence, 7a,25-OHC stimulated | inhibition, % at 5 µM | 360,000 compounds, 0.81% hits | AID 651636; in the data active = inhibition above about 38%;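 note: enzyme fragment complementation signal reports receptor beta-arrestin coupling in cells; 0% = agonist plus DMSO wells and 100% = wells without agonist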
Target sequence (P32249 whole entry, looked up, the tested form may be a part): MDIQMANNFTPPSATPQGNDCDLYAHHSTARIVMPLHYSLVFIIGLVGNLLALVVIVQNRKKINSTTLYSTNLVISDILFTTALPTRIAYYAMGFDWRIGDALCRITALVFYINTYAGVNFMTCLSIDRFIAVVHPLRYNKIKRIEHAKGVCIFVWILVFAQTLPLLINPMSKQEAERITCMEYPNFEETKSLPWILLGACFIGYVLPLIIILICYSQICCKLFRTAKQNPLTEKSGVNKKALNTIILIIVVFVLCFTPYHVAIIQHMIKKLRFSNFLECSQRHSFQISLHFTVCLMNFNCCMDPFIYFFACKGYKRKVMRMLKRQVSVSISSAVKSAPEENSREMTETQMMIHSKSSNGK
APJ antagonist = APJ receptor antagonism; P35414; CHO-K1 APJ beta-arrestin complementation, luminescence; inhibition, % at 20 µM; 330,000 compounds, 0.32% hits; AID 2521;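 active = inhibition above about 40% at 20 µM, limit read from the data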;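 note: cells challenged with 10 nM apelin-13 agonist together with compound; plate controls were apelin-13 plus DMSO wells for no effect and DMSO wells lacking apelin-13 for full effect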
APJ agonist = APJ receptor agonism; P35414; 330,000 compounds, 0.11% hits; activation, % at 20 µM; CHO-K1 APJ PathHunter beta-arrestin, luminescence; 0% DMSO wells, 100% apelin;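 active = activation more than six SD over the plate average, tested at 20 µM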;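 note: 0% = DMSO alone and 100% = apelin-13 at 10 nM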
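Incubation: overnight seeding, 90 min compound at 25 °C, 1 h detection; test system: PathHunter CHO-K1 APJ (AGTRL-1) beta-arrestin reporter cells; amount: 1000 cells/well; doses: one dose, 20 µM compound, 1% DMSO; measured by: beta-gal luminescence; measure: agonist-driven arrestin binding to APJ; benchmarks: negative DMSO alone, positive Apelin-13 at 10 nM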
B2AR ag = activates human beta-2 adrenergic receptor causing internalization. P07550. Am2.2-beta2AR cells, FAP receptor internalization, flow cytometry. response, % (test concentration not listed). 340,000 compounds, 0.43% hits. AID 504454;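 active = response above a set limit, near 3 SD of response in nonfluorescent compounds, cut at about 42% in these data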
CXCR6 confirm = CXCR6 antagonism confirmation, single concentration. shares compounds with CXCR6 block. CHO-K1 CXCR6 PathHunter beta-arrestin, luminescence. inhibition, % at 20 µM. 700 compounds, 65% hits. AID 602409;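 active = mean inhibition over four retests above 40%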;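 note: receptor stimulated with 10 nM CXCL16 agonist; beta-galactosidase fragment complementation upon beta-arrestin recruitment to receptor; plate controls were CXCL16 plus DMSO for no effect and DMSO without CXCL16 for full effect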
* marks the source's active call; other numbers are inactive results; . = no result given.

SMILES | CCR6 antag | CXCR6 block | EBI2 block | APJ antagonist | APJ agonist | B2AR ag | CXCR6 confirm
CC(=O)OC1CCC2(C)C(CCC3C2CC(=O)C2(C)C3CC(C3CCCC3=O)C2C(C)=O)C1 (centres undefined) | -32 | -5 | 2 | . | . | 5 | .
O=C(NC(=S)N1CCN(c2ccc(C(F)(F)F)cc2[N+](=O)[O-])CC1)c1cccs1 | . | 52* | 7 | 22 | 0 | -2 | 56*
Cc1ccc(NC(=S)NNC(=O)Nc2ccccc2)cc1 | . | 53* | 9 | 44* | -6 | -4 | 38
O=C(NC1CC1)c1[nH]c(C(F)(F)F)nc1-c1ccccc1 | . | 0 | -9 | . | . | . | .
CC(C)(CNS(=O)(=O)c1ccc2ccccc2c1)N1CCOCC1 | 10 | 6 | -2 | 16 | 0 | 1 | .
CCOC(=O)c1c(C)oc2c1c(C=NCc1ccccn1)c(O)c1ccccc12 | 77* | 98* | 42 | . | . | 6 | 64*
COCC(=O)N1CCC(Oc2ccc(C(=O)N3CCSCC3)cc2)CC1 | -5 | 7 | 6 | 2 | -1 | -3 | .
CCCCCCn1c(=O)n2n(c1=O)[C@@H]1CN(S(=O)(=O)c3ccc(C)cc3)C[C@]1(O)[C@@H](OC(=O)Nc1c(C)noc1C)C2 | . | 1 | 1 | . | . | . | .
C/C(=N\NC(=O)COc1ccc(C(C)(C)C)cc1)c1ccc(-n2ccnc2)cc1 | -2 | 73* | 12 | -31 | -1 | -10 | 6
COc1cc(C=C2C(=O)OC(c3ccccc3)OC2=O)cc(Br)c1O (centres undefined) | 16 | 5 | -2 | 5 | 0 | 19 | .
O=C(COC(=O)c1ccco1)NCCNC(=O)COC(=O)c1ccco1 | 1 | 36* | -1 | -3 | -2 | -5 | 6
Nc1cccc2c1C(=O)N(C(=O)/C=C/c1ccc(F)cc1)C2=O | 61* | 48* | 2 | 36 | 0 | 87* | 38
COCCNC(=S)N/N=C(\C)c1ccc(Cl)c(Cl)c1 | 15 | 1 | 2 | 11 | -4 | 0 | .
Cc1ccc(NC(=O)c2ccc(Cl)c(N3C(=O)C=CC3=O)c2)cc1 | . | 94* | -9 | -5 | 3 | 25 | 25
CCCOc1ccc(C(=O)NNC(=S)NC(=O)c2cc(-c3ccc(Cl)cc3)nc3ccccc23)cc1 | 43 | 45* | 14 | 30 | -8 | 10 | 37
NC(=S)NN=C1c2cc(Cl)ccc2-c2c1cc(Cl)cc2[N+](=O)[O-] | 76* | 43* | 11 | . | . | 20 | 59*
CN(C)CCCNC(=O)OC1CC2CC1[C@H]1CCCCN1C2=O (some centres undefined) | . | -5 | -1 | . | . | . | .
CCCc1ccc(OC(=O)c2cccs2)cc1 | 5 | 50* | -2 | 11 | -4 | 1 | -2
CC(C)NC(=O)Nc1nnc([C@@H]2C[C@H](O)[C@@H](CO)O2)s1 | . | 1 | 6 | . | . | . | .
O=C(COc1ccccc1)NNc1nc2c(F)cc(F)cc2s1 | 4 | -7 | 3 | -15 | -1 | -4 | .
Cc1ccc(NC(=O)c2nc(S(=O)(=O)Cc3ccccc3)ncc2Cl)cc1 | 80* | 59* | 34 | 18 | 0 | 13 | 57*
COc1ccc(-n2nnnc2S(=O)(=O)CC(=O)N2CCCCC2)cc1 | 47 | 48* | 43* | 25 | -1 | 15 | 49*
Cc1nn(C)c(C(=O)NC(=S)Nc2ccccc2O)c1Cl | 50* | 44* | 1 | 28 | -13 | 16 | 32
CCOC(=O)C1=NNC(C(=O)O)C1c1ccccc1 (centres undefined) | 1 | -3 | 1 | . | . | -2 | .
CN(C)CCCN(C(=O)CCS(=O)(=O)c1ccccc1)c1nc2cc3c(cc2s1)OCO3 | 50* | 40* | 42* | 30 | -1 | 19 | 57*
SMILES | CCR6 antag | CXCR6 block | EBI2 block | APJ antagonist | APJ agonist | B2AR ag | CXCR6 confirm
CCCn1c(N)c(C(=S)NC(=O)C2CC2)c(=O)n(C)c1=O | 20 | 20 | -13 | . | . | -8 | .
CCC1=NN(C(=O)c2cccc([N+](=O)[O-])c2)C(O)(c2ccc(C)cc2)C1 (centres undefined) | 66* | 48* | 2 | 37 | -5 | -1 | 13
O=C(CSc1ccccn1)Nc1ccc(NC(=O)CSc2ccccn2)cc1 | 10 | 87* | 9 | -9 | 0 | -7 | 10
Cc1noc(C)c1NC(=O)Nc1ccc2c(c1)C(=O)N([C@H](C)CO)C[C@H](C)[C@@H](CN(C)S(=O)(=O)c1ccc(Cl)cc1)OCCCC[C@@H](C)O2 | . | 5 | 0 | . | . | . | .
Cc1cc(C)n(C(C[N+](=O)[O-])c2ccc(Cl)cc2)n1 (centres undefined) | 20 | 44* | -8 | -1 | 4 | 12 | 19
CC1CCCCN1CCCNC(=O)CN1C(=O)c2cccnc2Oc2ccccc21 (centres undefined) | -11 | 14 | -8 | -6 | 1 | -2 | .
Cc1ccccc1CS(=O)(=O)c1ncc(Cl)c(C(=O)Nc2ccc(F)cc2)n1 | . | 58* | 53* | 0 | 0 | 29 | 58*
CCCCC[C@@H]1C=C(C(=O)O)[C@H](c2ccc(OC)c(OC)c2)N1S(=O)(=O)c1ccc(C)cc1 | 1 | -1 | 0 | -5 | -5 | 4 | .
CCOC(=O)/C(C#N)=N/Nc1c(C)n(C)n(-c2ccccc2)c1=O | 17 | 11 | 8 | 13 | -1 | 12 | .
COc1ccc(S(=O)(=O)Nc2ccccc2N2CCOCC2)cc1OC | 3 | -5 | -1 | -7 | 2 | -6 | .
O=C1[C@@H](Oc2ccccc2)[C@@H](c2cccnc2)N1c1ccccc1 | 14 | -8 | -5 | . | . | 18 | .
CC(C)(C)c1ccc(OCC(=O)Nc2ccncc2)cc1 | -3 | 41* | -1 | -2 | -2 | 0 | 16
CCOc1cc(/C=C2\N=C(SCC)SC2=O)cc([N+](=O)[O-])c1OC(C)=O | 55* | 45* | 10 | 36 | -12 | 7 | 59*
CC1CCCCC1NC(=O)Cn1cc([N+](=O)[O-])ccc1=O (centres undefined) | 11 | 5 | -8 | -6 | -1 | -1 | .
Cc1ccc(Oc2ccccc2NC(=O)CN2C(=O)NC3(CCCC3)C2=O)cc1 | -7 | 43* | -5 | -1 | 1 | -1 | 10
O=C(C[n+]1cccc(NC(=O)c2ccccc2)c1)c1cccc([N+](=O)[O-])c1 | 13 | -2 | -5 | 0 | 0 | -1 | .
O=C(c1ccco1)N1CCN(Cc2cn[nH]c2-c2ccc(F)cc2F)CC1 | 5 | 57* | -4 | 12 | 3 | -5 | 12
COc1nc(OCCNC(C)=O)nc(N(C)C)n1 | -2 | 56* | -2 | 1 | -3 | -3 | 4
CC(C)CC(=O)Nc1ccc2c3c(cccc13)CC2 | 2 | 2 | -10 | -3 | 6 | 9 | .
